Results from ChEMBL document CHEMBL1121925, “Isoxicam and related 4-hydroxy-N-isoxazolyl-2H-1,2-benzothiazine-3-carboxamide 1,1-dioxides. Potent nonsteroidal antiinflammatory agents” (1982).
Active and inactive are the calls of the source. The calls are words filed in the database; no cut-off is given here.

Key:
Rattus norvegicus [1] = assay: Antiinflammatory activity was assessed in carrageenan-induced rat paw edema(CIRPE) test after po administration; Inactive at 100 mg/kg; type: functional, organism-based; set-up: dose 100 mg/kg
In short: (§1)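 Male Charles-River rats, groups of 8–10; compound given orally as aqueous suspension, then 1 h later 0.05 mL of 1% carrageenin in 0.9% saline injected into plantar left hind paw. Injected and uninjected paw volumes measured 3 h later by mercury displacement to the lateral malleolus mark; difference compared statistically between treated and control groups at oral screening dose.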

Rattus norvegicus [2] = assay: Antiinflammatory activity was assessed in carrageenan-induced rat paw edema(CIRPE) test after po administration; type: functional; conditions: read-out: MED; in short: as §1
Rattus norvegicus [3] = assay: Antiinflammatory activity was assessed in prophylactic adjuvant induced polyarthritis(AIP) test after po administration.; type: functional; conditions: read-out: MED
In short: (§2)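 Male Charles-River-Lewis rats (150 ± 10 g), groups of 10. Day 1: heat-killed Mycobacterium butyricum in light mineral oil (250 μg/0.05 mL) injected into left hind paw. Dosing on days 1–20; sacrifice day 21, hind paw weights recorded; change taken as difference between day 1 and day 21.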

Rattus norvegicus [4] = assay: Antiinflammatory activity was assessed in therapeutic adjuvant induced polyarthritis(AIP) test after po administration.; type: functional; conditions: read-out: MED
In short: (§3)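 Male Charles-River-Lewis rats (150 ± 10 g) injected day 1 in left hind paw with heat-killed Mycobacterium butyricum in mineral oil (250 μg/0.05 mL). Day 14, only responders (lesions in both hind paws) randomized into groups of 10, treated days 14–27, sacrificed day 28; hind paw weight change from day 14 to day 28.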

Rattus norvegicus [5] = assay: Antiinflammatory activity was assessed in therapeutic adjuvant induced polyarthritis(AIP) test after po administration; type: functional; conditions: read-out: MED; in short: as §3
Rattus norvegicus [6] = assay: Antiinflammatory activity was assessed in prophylactic adjuvant induced polyarthritis(AIP) test after po administration; type: functional; conditions: for minimal effective dose: Rattus norvegicus, po, read-out: MED; in short: as §2

In the case of `CC(=O)Cc1noc(C2=C(O)c3ccccc3S(=O)(=O)N2)n1`, the MED (Rattus norvegicus [1]) is reported as “inactive”.
With `CC(=O)Cc1noc(C2=C(O)c3ccccc3S(=O)(=O)N2C)n1` the MED (Rattus norvegicus [1]) was “inactive”.
For `Cc1cc(NC(=O)CC(=O)c2ccccc2S(=O)(=O)N(C)C)no1`, the MED (Rattus norvegicus [1]) was “inactive”.
In the case of `Cc1cc(NC(=O)CNS(=O)(=O)c2ccccc2C(=O)O)no1`, the MED (Rattus norvegicus [1]) is reported as “inactive”.
In the case of `CC(=O)Oc1ccccc1C(=O)O` [ASPIRIN], the minimal effective dose (Rattus norvegicus [2]) is reported as 100 mg/kg.
In the case of `COc1ccc2c(c1)c(CC(=O)O)c(C)n2C(=O)c1ccc(Cl)cc1` [INDOMETHACIN], the minimal effective dose (Rattus norvegicus [2]) is reported as 0.37 mg/kg, the minimal effective dose (Rattus norvegicus [3]) is reported as 0.39 mg/kg and the minimal effective dose (Rattus norvegicus [4]) is reported as 0.39 mg/kg.
`Cc1cc(NC(=O)C2=C(O)c3ccccc3S(=O)(=O)N2C)no1` [ISOXICAM] showed a minimal effective dose (Rattus norvegicus [2]) of 12.5 mg/kg, a minimal effective dose (Rattus norvegicus [5]) of 1.56 mg/kg and a minimal effective dose (Rattus norvegicus [6]) of 1.56 mg/kg.
In the case of `CCCCC1C(=O)N(c2ccccc2)N(c2ccccc2)C1=O` [PHENYLBUTAZONE], the minimal effective dose (Rattus norvegicus [2]) is reported as 37.5 mg/kg, the MED (Rattus norvegicus [6]) is reported as 1.56 mg/kg and the minimal effective dose (Rattus norvegicus [6]) is reported as 1.56 mg/kg.
